In assay [1] the test system is Macrophage (Homo sapiens). As to the kind of experiment: Inhibition of cholesterol ester accumulation in human monocyte-derived macrophages at 20 uM.
A short description of assay [2]: Inhibition of chymotrypsin-like activity of rat liver proteasome using fluorogenic substrates for 6 hrs. The essentials:
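The chymotrypsin-like activity of the proteasome was measured by a previously reported procedure. Inhibition was expressed as an IC50 in μM.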

Another assay concerns HeLa. As to the kind of experiment: Cytotoxicity against human HeLa cells after 3 days by MTT assay. Particulars: 72 h. Format: functional, cell-based. The procedure, abridged: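 HeLa cells were used, following a previously reported procedure. The result was expressed as an IC50 in μM.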
(In general: Tetrazolium assays rely on reduction of a dye to a coloured formazan, in cell work by metabolically active cells.)

pIC50: −log10 of the molar value.

The inhibition is the percentage by which the read-out fell short of the control. A high value points to strong suppression. For orientation: pIC50 means the IC50 on a negative log10 scale, so that one unit is a factor of ten. Consider `O[C@@H]1CC[C@@]23C[C@]45CN6CCCC/C=C\CC[C@](O)(C=C(c7nccc8c7[nH]c7ccccc78)[C@@H]4CC6)[C@@H]5N2CC[C@@H]1O[C@@]12CC[C@@H](O3)[C@@H](O)CCN1[C@@H]1[C@]3(CN4CCCC/C=C\CC[C@]1(O)C=C(c1nccc5c1[nH]c1ccccc15)[C@@H]3CC4)C2`, for which the inhibition at 20 µM in assay [1] came out at 92%. Moreover, the figures for the pIC50 (in assay [2]; in the assay on HeLa) were 6.89 and 5.27, respectively.
In the same order, the values of `O=C(O)/C=C\CCCN1C(=O)C[C@]23CN4CCCC/C=C\CC[C@](O)(C=C(c5nccc6c5[nH]c5ccccc56)[C@@H]2CC4)[C@H]13` are 0%, 4.48 and < 4.30.
In assay [1], `O[C@]12C=C(c3nccc4c3[nH]c3ccccc34)[C@@H]3CCN(CCCC/C=C\CC1)C[C@@]31C[C@@H]3/C=C\CCCCN3[C@H]12` [MANZAMINE A] returned an inhibition at 20 µM of 80%. Besides, the pIC50 in assay [2] is 5.70; in the assay with HeLa it was 4.89.
For `O[C@@H]1CC[C@@]23C[C@]45CN6CCCC/C=C\CC[C@](O)(C=C(c7nccc8c7[nH]c7ccccc78)[C@@H]4CC6)[C@@H]5N2CC[C@@H]1O3` the same measures were 91%, 6.47 and 4.80.

(Values after ChEMBL document CHEMBL3297652, “Acantholactam and pre-neo-kauluamine, manzamine-related alkaloids from the Indonesian marine sponge Acanthostrongylophora ingens” (J Nat Prod, 2014).)
